Published values from different studies.
Each line is one published result; the experiments were not run side by side.
Target: Calcium/calmodulin-dependent protein kinase type IV (CAMK4, Homo sapiens, UniProt Q16566)
Sequence (Q16566 1-473, as in one of the studies): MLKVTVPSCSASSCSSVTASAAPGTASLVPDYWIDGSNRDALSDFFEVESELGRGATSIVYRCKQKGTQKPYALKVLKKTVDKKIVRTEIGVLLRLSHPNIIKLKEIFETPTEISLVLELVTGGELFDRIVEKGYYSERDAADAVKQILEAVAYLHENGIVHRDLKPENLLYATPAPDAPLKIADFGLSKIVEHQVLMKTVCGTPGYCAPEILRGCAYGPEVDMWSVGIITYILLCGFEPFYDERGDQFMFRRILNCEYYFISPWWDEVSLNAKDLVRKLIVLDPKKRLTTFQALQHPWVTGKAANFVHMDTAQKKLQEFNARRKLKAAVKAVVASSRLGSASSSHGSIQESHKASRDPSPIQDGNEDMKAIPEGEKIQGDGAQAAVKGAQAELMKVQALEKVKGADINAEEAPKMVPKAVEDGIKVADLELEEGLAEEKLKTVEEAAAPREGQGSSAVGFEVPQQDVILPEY

CN(C)c1nccc(-c2cnn3ncccc23)n1 — remaining binding (binding; 1 µM): 100%
Cn1nc(C(F)(F)F)cc1-c1cnc(N2CCc3cc(S(=O)(=O)Nc4c(F)cc(Cl)cc4F)cc(N4CCCC4=O)c32)nc1 — remaining binding (cell-free assay; competition with immobilised ligand; 1 µM): 100%
COc1cnc(Nc2cccc(S(N)(=O)=O)c2)nc1N1CCN(c2ccccc2)CC1 — remaining binding (binding; competition with immobilised ligand; 1 µM): 100%
N[C@H]1CCN(c2nccc(-c3cnn4ncccc34)n2)C1 — remaining binding (binding; 1 µM): 100%
O=C(c1ccc(Nc2ncc(Cl)c(-c3cc4ccccc4s3)n2)cc1)N1CCC(N2CCCC2)CC1 — remaining binding (binding; competition with immobilised ligand; 1 µM): 100%
CCOC(=O)c1cc2cc(-c3cc(C(=O)NCc4ccc(C(=O)O)cc4)nn3C)ccc2[nH]1 — remaining binding (cell-free assay; competition with immobilised ligand; 0.1 µM): 95%
c1cnn2ncc(-c3ccnc(N4CCC45COC5)n3)c2c1 — remaining binding (binding; 1 µM): 100%
Nc1c(C(=O)NCc2ccc(C(=O)NCCCC3CCCCC3)cc2)cnn1-c1ccccc1 — remaining binding (cell-free assay; competition with immobilised ligand; 0.1 µM): 98%
FC(F)(F)Oc1cccc(-c2cnc3ccc(-c4ccncc4)nn23)c1 — remaining binding (cell-free assay; competition with immobilised ligand; 5 µM): 100%
CC(C)(O)c1cncc(-c2nc3ccc(F)cc3n2C2CC2)c1 — remaining binding (cell-free assay; competition with immobilised ligand; 1 µM): 100%
CC1CCCN1c1nccc(-c2cnn3ncccc23)n1 (stereo not shown) — remaining binding (binding; 1 µM): 100%
CCN1CCN(Cc2ccc(C(=O)Nc3ccc(C)c(Oc4ccc5c(c4)CC(=O)N5)c3)cc2C(F)(F)F)CC1 — remaining binding (binding; competition with immobilised ligand; 1 µM): 100%
c1cncc(-c2cccc(Nc3nccc(NC4CCCCC4)n3)c2)c1 — remaining binding (binding; competition with immobilised ligand; 10 µM): 100%
Cc1c(NC(=O)c2cc(C(N)=O)nc3cc(F)ccc23)c(C(F)(F)F)nn1Cc1ccc(C(C)(C)C)cc1 — remaining binding (cell-free assay; competition with immobilised ligand; 1 µM): 90%
COc1ncc2cc3ccccc3nc2c1C#N — remaining binding (cell-free assay; competition with immobilised ligand; 5 µM): 93%
COc1ccnn2ncc(-c3ccnc(N(C)C)n3)c12 — remaining binding (binding; 1 µM): 100%
O=C(NCCCN1CCOCC1)c1ccc(Nc2nccc(-c3cc4ccccc4s3)n2)cc1 — remaining binding (binding; competition with immobilised ligand; 1 µM): 100%
O=C(Nc1c[nH]nc1C(=O)NC1CCNCC1)c1cc(F)cc(F)c1 — remaining binding (binding; competition with immobilised ligand; 1 µM): 100%
CNC(=O)Nc1ccc2c(c1)CC[C@@]21OC(=O)N(CC(=O)N(Cc2ccc(F)cc2)[C@@H](C)C(F)(F)F)C1=O — remaining binding (cell-free assay; competition with immobilised ligand; 1 µM): 75%
COc1cnc(Nc2cccc(S(N)(=O)=O)c2)nc1N1CCN(c2ccccc2)C(=O)C1 — remaining binding (binding; competition with immobilised ligand; 1 µM): 100%
Cc1cnc(Nc2ccc(C(=O)N3CCC(N4CCCC4)CC3)cc2)nc1-c1cc2ccccc2s1 — remaining binding (binding; competition with immobilised ligand; 1 µM): 100%
C[C@@H]1CCN(c2nccc(-c3cnn4ncccc34)n2)C1 — remaining binding (binding; 1 µM): 100%
